Assay outcomes as filed in PubChem.
CHRM1 PAM = positive allosteric modulators of human M1 muscarinic receptor. P11229. CHO-K1 hM1, Fluo-8 calcium fluorescence, ACh EC20; 0% = ACh EC20, 100% = maximal ACh. activation, % at 3 µM. actives 0.088% (n = 360,000); in the data active = activation above about 19%, passing the limit was not always enough
M1 antag = blocks human M1 muscarinic receptor; CHO-K1 hM1, Fluo-8 calcium fluorescence, ACh EC80 antagonist; inhibition, % at 3 µM; actives 1.3% (n = 360,000);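 active = percent inhibition above its own plate's cutoff, namely the mean of that plate's compound wells plus 3 SD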;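 note: peak over basal fluorescence ratio during 140 s after agonist addition; 0% = ACh EC80 plus DMSO and 100% = DMSO alone without agonist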
TAAR1 antag = antagonists of human TAAR1. Q96RJ0. CHO RD-HGA16 TAAR1, Fluo-8 calcium fluorescence, antagonist. inhibition, % at 3 µM. actives 1.5% (n = 360,000). AID 624466;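 active = inhibition above a per-plate cutoff, the mean inhibition of test compounds on that plate plus 3 SD, cut at about 49% in these data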;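 note: 0% = DMSO plus EC80 beta-PEA response and 100% = DMSO alone without agonist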
Target sequence (Q96RJ0 whole entry, looked up): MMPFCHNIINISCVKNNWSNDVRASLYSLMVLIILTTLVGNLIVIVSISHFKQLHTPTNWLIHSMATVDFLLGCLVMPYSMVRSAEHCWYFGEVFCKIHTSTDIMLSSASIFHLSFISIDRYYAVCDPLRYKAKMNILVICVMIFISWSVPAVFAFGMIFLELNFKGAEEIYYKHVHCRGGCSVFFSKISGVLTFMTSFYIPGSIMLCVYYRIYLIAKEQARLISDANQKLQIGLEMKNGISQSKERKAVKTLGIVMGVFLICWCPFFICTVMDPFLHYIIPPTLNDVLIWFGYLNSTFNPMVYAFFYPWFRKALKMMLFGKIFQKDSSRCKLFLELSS
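Test system: CHO RD-HGA16 cells bearing hTAAR1 | Reagent: β-PEA, EC80 | Compound dosing: 3 µM, single point | Schedule: Dye loading 75 min at 37 °C, then 30 min room temperature | Signal: Calcium fluorescence with Fluo-8 | Evaluation: Percent inhibition of PEA-evoked calcium signal, max/basal emission ratio | Control set: DMSO-only wells and EC80 β-PEA-stimulated wells | Repeats: Singlicate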
CHRM1 agonist = human M1 muscarinic receptor agonism; CHO-K1 hM1, Fluo-8 calcium fluorescence, agonist mode; 0% DMSO, 100% acetylcholine EC100; AID 588814; actives 0.33% (n = 360,000); P11229; activation, % at 3 µM;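 active = activation above the run's mean compound activation plus 3 SD, cut at about 16% in these data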;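 note: peak over basal fluorescence ratio within a 140 s kinetic read after compound addition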
m5-HT2A agonist = agonists of mouse serotonin 5-HT2A receptor (HTR2A); actives 0.66% (n = 360,000); AID 624169; P35363; activation, % at 7.6 µM; CHO-K1 mHTR2A beta-arrestin complementation, luminescence; percent of 30 µM serotonin response;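 active = activation above a run cutoff, the mean activation of all tested compounds plus 3 SD, cut at about 14% in these data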;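 note: 0% = plate median of compound wells and 100% = 30 µM serotonin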
TAAR1 ag = agonists of human TAAR1 | actives 0.99% (n = 360,000) | activation, % at 3 µM | AID 624467 | Q96RJ0 | CHO RD-HGA16 TAAR1, Fluo-8 calcium fluorescence; vehicle wells 0%, saturating PEA agonist 100%;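 active = activation above the mean activation of all test compounds in the run plus 3 SD, cut at about 38% in these data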
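Benchmarks: low control DMSO, high control PEA (EC100); System: CHO RD-HGA16 cells carrying human TAAR1 plus Gα16; Detection: Fluo-8 fluorescence, 5 s baseline then 140 s kinetic read; Schedule: 17-24 h plating, Fluo-8 75 min 37 °C, 30 min RT; Read-out basis: % activation from peak over basal fluorescence ratio, DMSO-to-PEA scaled.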
nonsel antag count = nonselective antagonist in TAAR1 antagonist counter-screen; shares compounds with TAAR1 antag; AID 651780; actives 77% (n = 2,400); counterscreen cell line, calcium fluorescence, antagonist mode; inhibition, % at 3 µM; in the data active = inhibition above about 22%;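 note: CHO-Ga16 host cells stimulated with ATP at an EC80 level; 0% = agonist EC80 plus vehicle and 100% = vehicle without agonist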
TAAR1 ant conf = confirmation of human TAAR1 antagonists | shares compounds with TAAR1 antag | TAAR1-expressing cells, fluorescence antagonist read-out | inhibition, % at 3 µM | actives 40% (n = 2,400) | AID 651785; in the data active = inhibition above about 49%;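 note: CHO-Ga16 host cells challenged with agonist PEA near its EC80; 0% = agonist at EC80 plus vehicle and 100% = vehicle with no agonist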
Ga16 ag counter = nonselective Ga16 agonist in TAAR1 antagonist counter-screen; Ga16-expressing cells, calcium fluorescence, agonist counterscreen; activation, % at 3 µM; shares compounds with TAAR1 antag; actives 18% (n = 2,400); in the data active = activation above about 12%;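 note: 0% = vehicle wells and 100% = saturating stimulus response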
TAAR1 ag counter = TAAR1 agonism, antagonist counter-screen. shares compounds with TAAR1 antag. hTAAR1 cell line, fluorescence activation, agonist mode. activation, % at 3 µM. actives 2% (n = 2,400); in the data active = activation above about 37%;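 note: CHO cells stably expressing TAAR1 with calcium dye readout; 0% = DMSO vehicle and 100% = full agonist response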
Starred values were filed as active, the others as inactive; x = no result shown. An excerpt weighted towards active compounds, which were near 3.9% of everything screened.

SMILES | CHRM1 PAM | M1 antag | TAAR1 antag | CHRM1 agonist | m5-HT2A agonist | TAAR1 ag | nonsel antag count | TAAR1 ant conf | Ga16 ag counter | TAAR1 ag counter
COc1ccc(S(=O)(=O)N/N=C\c2ccc3c(c2)OCO3)c(OC)c1 | -2 | 4 | -25 | 2 | -5 | 5 | x | x | x | x
COC(=O)c1ccccc1NC(=O)CSc1nnnn1-c1ccc(C)cc1C | 5 | -28 | 50* | -2 | 0 | 14 | 30* | 32 | 4 | 3
CCC1(c2ccccc2)NC(=O)N(CC(=O)Nc2ccc(N3CCCC3)cc2C)C1=O (configuration not stated) | 9 | -10 | -19 | -1 | 0 | 1 | x | x | x | x
CCc1cc2c(nc1CC)CCCN2Cc1ccccc1C(F)(F)F | x | x | -16 | x | x | -1 | x | x | x | x
CCC(C(=O)NCCc1ccc(OC)cc1OC)n1nc(C)n2c(cc3occc32)c1=O (configuration not stated) | 10 | -22 | -8 | -4 | 2 | 3 | x | x | x | x
COc1ccc(C(CCNC(C)c2ccccc2)C(C)C)cc1 (configuration not stated) | -6 | 6 | -10 | -5 | -2 | 12 | x | x | x | x
COc1ccc(-c2cc(NC(=O)Cc3c[nH]c4ccccc34)ccc2Nc2cccnc2)cc1F | x | x | 90* | x | x | 20 | 39* | 65* | 10 | 12
Cc1ccc(NS(=O)(=O)c2c(C)[nH]c(C)c2C(=O)N2CCCCC2)cc1F | -10 | 29 | -13 | -2 | 3 | 2 | x | x | x | x
Cc1cc(C)c(C(N)=O)c(Nc2cccc(Cl)c2)n1 | -4 | 4 | 11 | -4 | -3 | 1 | x | x | x | x
COc1ccccc1OCC(=O)Nc1cccc(-c2nc3ccccc3o2)c1 | -12 | 16 | 66* | -5 | 6 | 8 | 33* | 46 | 4 | 6
CCOC(=O)c1ccc(NC(=O)CN(C)S(=O)(=O)c2ccc(Br)s2)cc1 | -12 | 15 | 85* | -6 | 1 | 12 | 38* | 48 | 9 | 6
O=C(Nc1cccc(-c2nc3ccccc3[nH]2)c1)c1ccccn1 | -11 | 10 | 51* | -8 | -4 | 9 | 19 | 27 | 5 | 4
COc1ccc(CCNC(=O)c2ccccc2NC(=O)C2=C(C)OCCS2)cc1OC | -13 | 32 | 70* | 3 | 3 | 15 | 30* | 51* | 10 | 15
C=CCN(C(=O)C1CC(=O)N(C2CCCC2)C1)c1nc(-c2ccc(S(C)(=O)=O)cc2)cs1 (configuration not stated) | -20 | 30 | 78* | 2 | 7 | 33 | 38* | 65* | 18* | 30
COc1cccc(C(=O)OCC(=O)NCCC2=CCCCC2)c1 | 3 | -10 | -11 | -6 | 6 | -3 | x | x | x | x
Cc1cccc(Cn2c(N3CCN(C)CC3)nc3c2c(=O)[nH]c(=O)n3C)c1 | 7 | -4 | -7 | -3 | 7 | -1 | x | x | x | x
Cc1ccc(-n2c(SCC(=O)Nc3cccc(S(=O)(=O)NC4=NCCCCC4)c3)nc3ccccc3c2=O)cc1C | 1 | -6 | -13 | -8 | -1 | 2 | x | x | x | x
CC(C)(C)N1C(=O)c2ccc(C(=O)Nc3nccs3)cc2C1=O | -5 | -22 | 49* | -1 | 2 | 12 | 13 | 37 | 6 | 2
O=C(CCC(=O)Nc1ccc(F)cc1)N/N=C/c1ccccc1 | 8 | -14 | -6 | -5 | 4 | 34 | x | x | x | x
COc1ccccc1N(C)S(=O)(=O)c1ccc(C(=O)OC(C)C(=O)NCc2ccc3c(c2)OCO3)cc1 (configuration not stated) | -16 | 10 | 56* | -7 | -2 | 21 | 36* | 56* | 12* | 12
CCC(=O)NCCSc1c[nH]c2ccccc12 | 6 | -11 | 0 | -3 | -2 | 5 | x | x | x | x
CC(C)(C)NC(=O)CCN(/N=C/c1ccccc1O)C1=NS(=O)(=O)c2ccccc21 | -13 | 17 | 59* | -4 | 3 | 19 | 25* | 44 | 12* | 11
COc1cc(/C=N/NC(=O)c2cccc(NC(=O)c3ccccc3)c2)ccc1O | -18 | 26 | 65* | -5 | -9 | 14 | 31* | 57* | 7 | 7
CC(=O)Nc1ccc(CN2C(=O)C(CCc3ccccc3)ON=C2c2cnccn2)cc1 (configuration not stated) | -11 | 14 | 76* | 3 | 0 | 20 | 29* | 54* | 11 | 10
Cc1cc(Nc2ccc(C)c(C)c2)c2ccccc2n1 | 0 | -12 | -10 | -7 | -7 | 22 | x | x | x | x
SMILES | CHRM1 PAM | M1 antag | TAAR1 antag | CHRM1 agonist | m5-HT2A agonist | TAAR1 ag | nonsel antag count | TAAR1 ant conf | Ga16 ag counter | TAAR1 ag counter
N#C/C(=C\c1cc2ccccc2nc1N1CCOCC1)C(=O)Nc1ccc(N2CCOCC2)cc1 | -3 | 10 | 59* | 3 | 2 | 13 | 30* | 46 | 9 | 6
O=C1Nc2ccc(Br)cc2C1=C1CCCCC1 | -8 | 14 | 76* | -2 | 2 | 13 | 17 | 36 | 6 | 7
CCOc1cc2[nH]c(=S)n(CCC(=O)NC3CCCCC3)c(=O)c2cc1OCC | 25 | -18 | -4 | 6 | 10 | 0 | x | x | x | x
NC(=O)c1nsc(C(=O)N(c2ccc(F)cc2)C(C(=O)NCC2CCCO2)c2ccc3ncccc3c2)c1N (configuration not stated) | 3 | -3 | 49* | -3 | 4 | 13 | 25* | 33 | 6 | 6
C/C=C(/C)C(=O)O[C@@H]1c2c(ccc3ccc(=O)oc23)O[C@@H]1C(C)(C)OC(=O)/C(C)=C\C | -3 | -1 | 59* | -5 | 1 | 6 | 21 | 24 | 9 | 3
O=C(Cc1c[nH]c2ccccc12)Nc1ccc(Nc2cccnc2)c(Br)c1 | x | x | 42 | x | x | 2 | x | x | x | x
CCN(CC)S(=O)(=O)c1cccc(N2CC(O)=C(c3ccccc3)C2=N)c1 | 15 | -5 | 7 | -4 | 5 | -2 | x | x | x | x
